Source: ChEMBL document CHEMBL4043263, “Identification of selective 8-(piperidin-4-yloxy)quinoline sulfone and sulfonamide histamine H1 receptor antagonists for use in allergic rhinitis” (Bioorg Med Chem Lett, 2017)

Tests used:
[1] = Dissociation constant, pKa of the compound; format: physicochemical
[2] = Drug level in CD Sprague-Dawley rat brain at 1 mg/kg, iv administered via bolus dose measured after 5 mins by LC-MS/MS analysis; format: ADME, organism-based; conditions: read-out: Drug uptake
In short: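 Rats given a 1 mg/kg intravenous bolus; brain and blood sampled 5 min later. Reported as mean brain concentration (ng/g tissue) and brain:blood ratio.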

[3] = Ratio of drug level in brain to blood in CD Sprague-Dawley rat at 1 mg/kg, iv administered via bolus dose after 5 mins by LC-MS/MS analysis; format: ADME, organism-based; conditions: brain and blood
In short: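 Rats received a single intravenous bolus at 1 mg/kg. Brain and blood samples were taken 5 min after dosing. Brain concentration was expressed as ng/g tissue, and the brain:blood concentration ratio was calculated.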

[4] = AUC (0 to last) in CD Sprague-Dawley rat at 3 mg/kg, po by LC-MS/MS analysis
[5] = Blood clearance in CD Sprague-Dawley rat at 1 mg/kg, iv or 3 mg/kg, po by LC-MS/MS analysis; format: ADME, organism-based
In short: (§1)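 CD rats dosed intravenously at 1 mg/kg (n=4) or orally at 3 mg/kg (n=3) as a solution in H2O–PEG200–DMSO (50:45:5). Blood clearance reported as mean and as % of liver blood flow; half-life taken from intravenous data.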

[6] = Volume of distribution at steady state in CD Sprague-Dawley rat at 1 mg/kg, iv or 3 mg/kg, po by LC-MS/MS analysis; format: ADME, organism-based; conditions: in vivo, read-out: Vdss
In short: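 CD rats (n=4) received a 1 mg/kg intravenous dose of the dihydrochloride salt as a solution in H2O–PEG200–DMSO (50:45:5). Steady-state volume of distribution was taken from the intravenous blood profile and reported as the mean.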

[7] = Elimination half life in CD Sprague-Dawley rat at 1 mg/kg, iv by LC-MS/MS analysis; format: ADME, organism-based; conditions: in vivo, read-out: beta t1/2 (converted); in short: as §1
[8] = Oral bioavailability in CD Sprague-Dawley rat at 10 mg/kg by LC-MS/MS analysis; format: ADME, organism-based; conditions: in vivo
In short: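 Three rats dosed orally at 10 mg/kg in 0.5% hydroxypropylmethyl cellulose. Bioavailability is a lower-bound estimate because the terminal phase was poorly defined.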

[9] = Bioavailability in CD Sprague-Dawley rat at 2 mg/kg, sc by LC-MS/MS analysis; format: ADME, organism-based; conditions: in vivo
In short: (§2)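 Single rat dosed subcutaneously at 2 mg/kg in DMSO–PEG 200–water (5:45:50). Bioavailability estimated against intravenous data.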

Rattus norvegicus = test: Blood clearance in CD Sprague-Dawley rat at 1 mg/kg, iv or 3 mg/kg, po by LC-MS/MS analysis relative to liver blood flow; format: ADME, organism-based; conditions: in vivo; in short: as §1
[10] = Blood clearance in Beagle dog at 0.5 mg/kg, iv administered via bolus dose or 1 mg/kg, po administered via gavage by LC-MS/MS analysis; format: ADME, organism-based, Canis lupus familiaris
Canis familiaris = test: Blood clearance in Beagle dog at 0.5 mg/kg, iv administered via bolus dose or 1 mg/kg, po administered via gavage by LC-MS/MS analysis relative to liver blood flow; format: ADME, organism-based, Canis lupus familiaris; conditions: in vivo
[11] = Volume of distribution at steady state in Beagle dog at 0.5 mg/kg, iv administered via bolus dose or 1 mg/kg, po administered via gavage by LC-MS/MS analysis; format: ADME, organism-based, Canis lupus familiaris; conditions: in vivo, read-out: Vdss
[12] = Elimination half life in Beagle dog at 0.5 mg/kg, iv administered via bolus dose or 1 mg/kg, po administered via gavage by LC-MS/MS analysis; format: ADME, organism-based, Canis lupus familiaris; conditions: in vivo, read-out: beta t1/2 (converted)
[13] = Oral bioavailability in Beagle dog at 1 to 2 mg/kg administered via gavage by LC-MS/MS analysis; format: ADME, organism-based, Canis lupus familiaris; conditions: in vivo
In short: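 Beagle dogs given oral doses of 1 mg/kg (n=2) or 2 mg/kg (n=2) in H2O–PEG200–DMSO (50:45:5). Bioavailability is the mean of the four animals, referenced to a 1 mg/kg intravenous dose.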

[14] = Drug excretion in Beagle dog urine at 1 mg/kg, po administered via gavage by LC-MS/MS analysis; format: ADME, organism-based, Canis lupus familiaris; conditions: read-out: Drug excretion
In short: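 Parent compound measured in urine of dogs after intravenous (1 mg/kg) or oral dosing; expressed as % of dose.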

Liver [15] = test: Drug metabolism in rat liver microsomes; format: ADME, microsome
In short: (§3)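 Intrinsic clearance measured in vitro with liver microsomes from mouse, rat, dog and human; expressed as mL/min/g tissue.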

Liver [16] = test: Drug metabolism in human liver microsomes; format: ADME, microsome; in short: as §3
Liver [17] = test: Drug metabolism in dog liver microsomes; format: ADME, Canis lupus familiaris, microsome; in short: as §3
Liver [18] = test: Drug metabolism in mouse liver microsomes; format: ADME, microsome; in short: as §3
[19] = Drug absorption in CD Sprague-Dawley rat hepatic portal vein at 3 mg/kg, po; format: ADME, organism-based; conditions: read-out: Drug absorption
In short: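 Rats given 3 mg/kg orally; the fraction of dose absorbed into the hepatic portal vein was calculated.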

[20] = Drug metabolism in human hepatocytes assessed as M11 formation by mass spectrometric analysis; format: ADME, cell-based, Hepatocyte
[21] = Drug metabolism in human hepatocytes assessed as M15 formation by mass spectrometric analysis; format: ADME, cell-based, Hepatocyte
[22] = Drug metabolism in human hepatocytes assessed as M19 formation by mass spectrometric analysis; format: ADME, cell-based, Hepatocyte
[23] = Drug metabolism in human hepatocytes assessed as M24 formation by mass spectrometric analysis; format: ADME, cell-based, Hepatocyte
[24] = Drug metabolism in human hepatocytes assessed as M26 formation by mass spectrometric analysis; format: ADME, cell-based, Hepatocyte
[25] = Bioavailability in sc dosed CD Sprague-Dawley rat by LC-MS/MS analysis; format: ADME, organism-based; conditions: in vivo; in short: as §2
[26] = Permeability in MDCK cells; format: ADME, cell-based, Canis lupus familiaris; conditions: dog, read-out: permeability
In short: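 Permeability measured across MDCK cell monolayers, reported in nm/s; n=3.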

[27] = Drug level in CD Sprague-Dawley rat brain at 300 mg/kg, po measured after 30 mins by LC-MS/MS analysis; format: ADME, organism-based; conditions: read-out: Drug uptake
In short: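 Rats given a single 300 mg/kg oral dose; brain and blood sampled 30 min later. Reported as brain concentration (ng/g) and brain:blood ratio.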

[28] = Drug uptake in arterial blood of ovalbumin-sensitized guinea pig model of histamine-induced allergic rhinitis at 1 mg/ml administered intranasally pretreated for 4 hrs followed by histamine challenge after 30 mins post atropine monohydrate hemisulfate addition; format: ADME, tissue-based, Cavia porcellus; conditions: in vivo, inhaled_or_intranasal, 0.5 h
In short: (§4)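 Arterial blood taken from guinea pigs immediately after nasal congestion was assessed, 4 or 25 h after an intranasal dose of 1 mg/mL solution (25 µL/nostril).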

[29] = Drug uptake in arterial blood of ovalbumin-sensitized guinea pig model of histamine-induced allergic rhinitis at 1 mg/ml administered intranasally pretreated for 24 hrs followed by histamine challenge after 30 mins post atropine monohydrate hemisulfate addition; format: ADME, tissue-based, Cavia porcellus; conditions: in vivo, inhaled_or_intranasal, 0.5 h; in short: as §4
[30] = Drug level in blood of ovalbumin-sensitized guinea pig model of histamine-induced allergic rhinitis; format: ADME, tissue-based, Cavia porcellus; conditions: read-out: Drug uptake; in short: as §4
in vivo = conditions: CD Sprague-Dawley, rat, brain and blood, po, 300 mg/kg
[31] = Drug excretion in Beagle dog urine at 1 mg/kg, iv administered via bolus dose by LC-MS/MS analysis

CCCCc1cc(OC2CCN(CCCNS(=O)(=O)CC)CC2)c2ncccc2c1
pKa [1]: 8.5

CCCCc1cc(OC2CCN(CCCS(=O)(=O)C(C)(C)C)CC2)c2ncccc2c1
pKa [1]: 8
concentration at 5 min [2]: 133 ng/g
Kp at 5 min [3]: 0.77

CCCCc1cc(OC2CCN(CCCS(=O)(=O)CC)CC2)c2ncccc2c1.Cl.Cl
pKa [1]: 7.9
concentration at 5 min [2]: 62 ng/g
Kp at 5 min [3]: 0.09
AUC(0-t) [4]: 0.568 µg·h/mL

CCCCc1cc(OC2CCN(CCCCNS(=O)(=O)CC)CC2)c2ncccc2c1.Cl.Cl
concentration at 5 min [2]: 26 ng/g
Kp at 5 min [3]: 0.1
clearance [5]: 2.28 L/h/kg
Vd [6]: 4.2 L/kg
half-life [7]: 1.8 h
bioavailability [8]: 4 to 9%
bioavailability [9]: 45%
CL (Rattus norvegicus): 45%
clearance [10]: 1.2 L/h/kg
CL (Canis familiaris): 65%
Vd [11]: 4.5 L/kg
half-life [12]: 3.8 h
bioavailability [13]: 5%
dose excreted [14]: < 0.1%
Drug metabolism (Liver [15]): 2.9 mL/min/g
Drug metabolism (Liver [16]): 1.4 mL/min/g
Drug metabolism (Liver [17]): 3.6 mL/min/g
Drug metabolism (Liver [18]): 3.7 mL/min/g
Fa [19]: 13 to 16%
Drug metabolism [20]: Metabolite_Detected
Drug metabolism [21]: Metabolite_Detected
Drug metabolism [22]: Metabolite_Detected
Drug metabolism [23]: Metabolite_Detected
Drug metabolism [24]: Metabolite_Detected
bioavailability [25]: 45%
Papp [26]: 52 nm/s
concentration at 0.5 h [27]: 14500 ng/g
Drug uptake [28]: Active
Drug uptake [29]: Active
concentration [30]: 7 nM
Kp at 0.5 h (in vivo): 11
AUC(0-t) [4]: 0.062 µg·h/mL
dose excreted [31]: < 1%

CCCCc1cc(OC2CCN(CCS(=O)(=O)CC)CC2)c2ncccc2c1
pKa [1]: 6.5
